Compound activity deposited in PubChem by several laboratories.
Rows were chosen to be rich in hits. Some 4.7% of all compounds tested hit in one or more screens of this group.
MT1-MMP act inh = blockers of MT1-MMP proenzyme processing, primary screen, HT1080 RFP-PRO-GFP cells, GFP/RFP fluorescence; Matrix metalloproteinase-14 (Homo sapiens), P50281; GFP/RFP ratio fluorescence, overnight; percent of plate control window, DMSO zero; GFP/RFP ratio change, % at 20 µM; 360,000 compounds, 0.061% hits; AID 651647, 2012;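 active = GFP/RFP ratio change of at least 30% with cell ATP level not reduced by more than half and red fluorescence within 50% of control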
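Assay system: RFP-PRO-GFP reporter HT1080 cells; read-out basis: GFP/RFP fluorescence ratio; benchmarks: DMSO wells and RFP-L50D-GFP cells; doses: 20 µM single dose, 1% DMSO; schedule: overnight cell settling, then overnight compound exposure, 37 °C, 5% CO2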
ADAM10 inh = human ADAM10 inhibitors, primary screen, biochemical, QFRET, HTS. AID 720582, 2013. inhibition, % at 7 µM. recombinant ADAM10, EDANS/DABCYL FRET peptide cleavage, 3 h. 370,000 compounds, 0.62% hits. Disintegrin and metalloproteinase domain-containing protein 10 (Homo sapiens), O14672;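 active = inhibition above a per-campaign cutoff equal to the mean of compounds falling between control-based bounds plus 3 SD, cut at about 20% in these data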;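 note: 0% = DMSO wells while the 100% control is not disclosed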
MPTP block = mitochondrial permeability transition pore inhibitors, primary screen, biochemical, isolated mouse mitochondria, absorbance. Ca2+ swelling absorbance, 30 min. inhibition, % at 10 µM. 360,000 compounds, 1.4% hits. AID 602449, 2012;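 active = inhibition of 50% or more, scaled per plate between neutral and stimulator controls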;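 note: 0% = DMSO wells given calcium and 100% = 1 mM EGTA wells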
GRIN3A LBD mod = binders of NR3A ligand-binding domain, primary screen, biophysical, differential scanning fluorimetry, uHTS; NR3A LBD differential scanning fluorimetry, Tm shift; 0% = protein alone, 100% = glycine-bound protein; Tm shift relative to glycine control, % at 25 µM; 340,000 compounds, 2.5% hits; AID 1259313, 2017;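 active = melting temperature shift of at least 10% of the positive control shift, at one fixed dose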
SKN-1 inh = suppressors of acrylamide-induced Pgst-4::GFP reporter in worms, primary screen, SKN-1 inhibitor project, whole organism, uHTS, GFP/RFP fluorescence ratio, strain VP596; inhibition, % at 21.8 µM; C. elegans VP596 Pgst-4::GFP/RFP ratio, 24 h; 360,000 compounds, 0.49% hits;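 active = interference check ratio from 0.5 to 1.5 plus GFP to RFP signal ratio inhibition reaching or exceeding a fixed threshold, cut at about 30% in these data, passing the limit was not always enough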
ADAM17 inh = ADAM17 inhibitors, primary screen, biochemical, QFRET. recombinant ADAM17, EDANS/DABCYL FRET peptide cleavage. Disintegrin and metalloproteinase domain-containing protein 17 (Homo sapiens), P78536. 370,000 compounds, 0.83% hits. inhibition, % at 6.95 µM. AID 720648, 2013;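 active = inhibition above the mean of compounds lying between control limits plus 3 SD, set per campaign, cut at about 8.5% in these data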;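 note: 0% = DMSO-only wells as the low control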
Target sequence (P78536 215-824 limits assumed): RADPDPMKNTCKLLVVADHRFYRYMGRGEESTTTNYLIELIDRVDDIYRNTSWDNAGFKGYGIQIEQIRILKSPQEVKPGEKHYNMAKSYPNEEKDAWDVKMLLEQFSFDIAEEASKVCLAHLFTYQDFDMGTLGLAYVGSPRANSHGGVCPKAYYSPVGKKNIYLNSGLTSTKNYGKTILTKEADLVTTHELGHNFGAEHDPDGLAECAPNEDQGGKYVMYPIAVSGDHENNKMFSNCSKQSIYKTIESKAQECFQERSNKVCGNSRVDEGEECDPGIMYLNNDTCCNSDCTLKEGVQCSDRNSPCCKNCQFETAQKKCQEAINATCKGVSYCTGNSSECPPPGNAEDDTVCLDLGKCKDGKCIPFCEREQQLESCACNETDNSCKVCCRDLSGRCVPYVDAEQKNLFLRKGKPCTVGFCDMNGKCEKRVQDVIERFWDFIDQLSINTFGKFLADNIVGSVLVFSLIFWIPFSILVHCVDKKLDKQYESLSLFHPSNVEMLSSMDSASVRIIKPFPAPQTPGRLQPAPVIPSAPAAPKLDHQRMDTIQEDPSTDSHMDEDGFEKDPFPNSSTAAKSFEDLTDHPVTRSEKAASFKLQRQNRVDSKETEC
ADAM10 confirm = human ADAM10 inhibitors, confirmation, biochemical, QFRET, triplicate; ADAM10 QFRET peptide cleavage, EDANS fluorescence; shares compounds with ADAM10 inh; 2,100 compounds, 1% hits; AID 743208, 2013; inhibition, % at 6.95 µM;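 active = inhibition above about 20% chosen separately for each screening run, limit read from the data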;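 note: 0% = DMSO wells and 100% = marimastat wells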
ADAM17 counter = ADAM17 inhibitors, counter-screen for ADAM10 exosite inhibitor project, biochemical, QFRET, high throughput | shares compounds with ADAM10 inh | ADAM17 QFRET peptide cleavage, EDANS fluorescence | inhibition, % at 6.95 µM | 2,100 compounds, 0.5% hits | AID 743214, 2013;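 active = mean triplicate inhibition above the solvent-only control wells' mean plus 3 SD, cut at about 12% in these data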;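 note: 0% = DMSO wells and 100% = marimastat wells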
* marks the source's active call; other numbers are inactive results; . = no result given.

SMILES	MT1-MMP act inh	ADAM10 inh	MPTP block	GRIN3A LBD mod	SKN-1 inh	ADAM17 inh	ADAM10 confirm	ADAM17 counter
O=C1C=C(c2cccc(OCc3ccccc3)c2)C[C@@H](c2ccc3c(c2)OCO3)C1	1.0	18.4	2.4	0.6	7.2	-0.2	.	.
Cn1c(CSCc2ccc(Cl)cc2Cl)n[nH]c1=S	5.4	6.3	-1.4	1.6	0.2	0.5	.	.
C[C@@H]1[C@@H](O)C[C@@]2(C[C@H](O)c3cc(Cl)cc(Cl)c3O2)O[C@H]1c1ccccc1Cl	.	25.8*	.	.	.	6.3	4.8	1.7
O=S(=O)(Nc1ccc2c(c1)OCCO2)c1ccc(Br)s1	-4.3	21.1*	14.5	-17.4	11.0	2.8	2.3	-0.3
Cc1ccc(NC(=O)c2cccc(S(=O)(=O)N(C)c3ccccc3)c2)cc1S(=O)(=O)N1CCOCC1	-6.0	20.5*	26.8	-8.2	12.6	8.3	3.9	1.0
O=C(O)C(O)C(O)C(O)C(O)C(=O)O (configuration not stated) (tested in a mixture with another compound)	2.5	5.7	-0.9	0.0	-14.2	-2.1	.	.
Cc1ccc(Cn2nnc3c(=O)[nH]c(C4CCN(S(=O)(=O)c5ccc(S(=O)(=O)NC6CC6)cc5)CC4)nc32)cc1	1.7	19.8*	0.0	8.6	-0.4	5.0	3.0	1.0
COc1ccc(CNC(=O)[C@H](NC(=O)C2CCN(C(=O)[C@@H](N)CCSC)CC2)C(C)C)cc1	3.4	81.8*	-1.6	-0.5	-1.2	-0.6	-0.6	-0.2
CCOC(=O)c1ccc(NC(=O)c2ccc(NS(C)(=O)=O)cc2)cc1	8.7	21.2*	-0.2	15.9*	-4.4	3.1	0.1	0.4
COc1ccc(N2C(=O)CC(Sc3ncn[nH]3)C2=O)c(OC)c1 (configuration not stated)	3.9	-4.1	-0.5	-4.7	7.1	-0.1	.	.
Cc1ccc(NCC(=O)Nc2cccc(S(=O)(=O)N(C)C)c2)cc1S(=O)(=O)N1CCCCCC1	-5.4	23.8*	14.9	2.4	0.6	8.1	1.8	0.2
S=c1[nH]nc(-c2cc(-c3ccsc3)n[nH]2)n1-c1cccc2ccccc12	-1.5	23.0*	1.9	-2.6	10.5	0.5	2.9	2.2
CN(CCc1ccccc1)C(=O)c1cc(COc2cccc(C(F)(F)F)c2)on1	-0.8	21.2*	0.7	-9.3	-10.0	1.0	3.3	1.3
Oc1ccc(N=Nc2nc(-c3ccccc3)c(-c3ccccc3)[nH]2)cc1	8.5	4.5	4.3	2.0	11.4	0.4	.	.
CCNc1ccc(S(=O)(=O)NCCN(C)C)cc1[N+](=O)[O-]	1.8	1.8	1.7	0.4	-19.0	-5.5	.	.
C[C@@]12C(=O)N(CCc3c[nH]c4ccccc34)CC(=O)N1[C@H]1c3ccccc3OC[C@@H]1[C@@H]2c1ccccc1	-2.1	22.1*	-2.2	-5.7	-8.0	8.5	4.8	2.2
CCc1ccc([C@H]2[C@@H]3C(=O)C[C@@H]4C(=O)N(C5CCCCC5)C(=O)[C@@H]4[C@@H]3CN2S(=O)(=O)c2ccc(C)cc2)cc1	-6.7	20.1*	0.8	.	3.6	8.1	4.5	1.4
Cc1nc2c(-c3ccc(F)cc3)cnn2c(N)c1-c1ccc(F)cc1	7.5	-45.2	-1.8	7.7	4.0	-19.0	.	.
CCn1cc(CN(C)S(=O)(=O)c2cccc([N+](=O)[O-])c2)cn1	1.4	-0.1	-0.7	-0.1	4.4	-1.9	.	.
COc1ccc(C(O)c2coc3ccc(O)c(CN(C)C)c23)cc1 (configuration not stated)	-3.5	-12.9	0.3	-0.2	8.2	-5.1	.	.
OC(COc1ccc2c(c1)CCC2)CN1CCN(c2ccccc2F)CC1 (configuration not stated)	3.1	20.4*	2.7	0.6	-0.1	1.6	2.4	-0.3
